This note sets out measurements from ChEMBL document CHEMBL2146382, “Cytotoxic and antineoplastic activity of timosaponin A-III for human colon cancer cells” (J Nat Prod, 2011).

By IC50 is commonly meant the concentration that inhibits the measured activity by half. Lower therefore signals greater potency.

The subject of test [1] is HCT-15. Put plainly: Cell cycle arrest in human HCT15 cells assessed as accumulation at sub-G1 phase at 5 uM after 12 hrs using propidium-iodide staining by flow-cytometry (reference value: 5.2 %). The class given is functional.
Test [2] concerns HCT-15. Put plainly: Cell cycle arrest in human HCT15 cells assessed as accumulation at G2/M phase at 20 uM after 24 hrs using propidium-iodide staining by flow-cytometry (reference value: 22.4 %). The class given is functional.
The test system of test [3] is HCT-15. Put plainly: Induction of apoptosis in human HCT15 cells assessed as increase in caspase-8 expression after 12 to 24 hrs by Western blot analysis. The class given is functional, cell-based. An outline of the steps:
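HCT-15 cells in RPMI/10% FBS exposed to test compound at various concentrations; lysates quantified by BCA, 30–50 μg protein run on 10% SDS-PAGE, transferred to PVDF, blocked 1 h in 5% milk/PBST, primary antibodies overnight at 4 °C, HRP anti-mouse IgG 1:1500 for 3 h at room temperature, ECL detection.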
A general note: In western blotting, separated proteins are transferred to a membrane and probed.

In test [4] the test system is HCT-15. The test can be described thus: Cell cycle arrest in human HCT15 cells assessed as accumulation at S phase at 20 uM after 12 hrs using propidium-iodide staining by flow-cytometry (reference value: 34.7 %). The format is functional.
In test [5] the test system is HCT-15. Put plainly: Cytotoxicity against human HCT15 cells assessed as morphological changes with distinct rounded shapes and detachment at 5 to 20 uM by phase-contrast microscopy. The class given is functional, cell-based. Particulars: TDE = time-dependent effect. An outline of the steps:
(§1)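 HCT-15 cells treated with 0–20 μM for 12 and 24 h, vehicle-treated controls; morphology examined and photographed under phase-contrast microscope.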

A further test deals with Hs68. The test can be described thus: Growth inhibition of human HS68 cells. The class given is cell-based. An outline of the steps: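 SRB assay: cells at 5 × 10^4 cells/mL were exposed to a concentration series for 3 days, fixed with 10% TCA and stained with sulforhodamine B. Survival was expressed as % of solvent-treated control and IC50 taken by nonlinear regression of % survival versus concentration. Media held 10% heat-inactivated FBS plus antibiotics: RPMI (HCT-15, HCT 116, HT-29), RPMI with 25 mM HEPES (SW480, SW620), DMEM (MRC-5, Hs68). Cultures were kept at 37 C, 5% CO2.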

Test [6] relates to HCT-15. The test can be described thus: Antineoplastic activity against human HCT15 cells xenografted in nude BALB/c mouse assessed as inhibition of Ki-67 expression at 2 mg/kg, ip 3 times a week for 4 weeks by immunohistochemical analysis. Set-up: dose 2 mg/kg. The class given is functional, organism-based. An outline of the steps: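 HCT-15 cells (2 × 10^6 in 200 μL medium) implanted subcutaneously in flanks of BALB/c-nu (nu/nu) mice; dosing began at ca. 80 mm3 tumours; groups of five, randomized. 2 or 5 mg/kg given ip three times weekly in ethanol–cremophor–H2O (0.5:0.5:99), vehicle controls; caliper volume (3.14·L·W·H/6) three times weekly for 30 days; Ki-67 immunohistochemistry on tumour sections (1:250, 4 °C overnight, DAB, hematoxylin counterstain).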

In test [7] the test system is HCT-15. Put plainly: Cytotoxicity against human HCT15 cells assessed as dead cells up to 20 uM after 12 to 24 hrs by phase contrast microscopy. The format is functional, cell-based. An outline of the steps: as §1
The subject of test [8] is HCT-15. Put plainly: Induction of apoptosis in human HCT15 cells assessed as increase in caspase-9 expression after 12 to 24 hrs by Western blot analysis. The class given is functional, cell-based. An outline of the steps:
(§2)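 HCT-15 cells (RPMI, 10% heat-inactivated FBS, antibiotics-antimycotics, 37 C, 5% CO2) exposed to compound. Cells lysed, protein measured by BCA, 30-50 μg per lane resolved on 10% SDS-PAGE and electroblotted to PVDF. Membranes blocked 1 h in 5% nonfat milk/PBST, probed with primary antibodies overnight at 4 C, then HRP anti-mouse IgG 1:1500 for 3 h at room temperature. Detection by ECL; β-actin antibody available.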

Test [9] deals with HCT-15. The test can be described thus: Induction of apoptosis in human HCT15 cells assessed as suppression of procaspase-3 expression at 5 to 20 uM after 12 to 24 hrs by Western blot analysis. The format is functional, cell-based. An outline of the steps:
as §2

Test [10] relates to HCT-15. Put plainly: Cell cycle arrest in human HCT15 cells assessed as accumulation at S phase at 5 uM after 12 hrs using propidium-iodide staining by flow-cytometry (reference value: 34.7 %). The format is functional.

The source made the active and inactive calls. No cut-off for these calls is given here. Bounds are passed on as bounds.

`C[C@H]1CC[C@@]2(OC1)O[C@H]1C[C@H]3[C@@H]4CC[C@@H]5C[C@@H](O[C@@H]6O[C@H](CO)[C@H](O)[C@H](O)[C@H]6O[C@@H]6O[C@H](CO)[C@@H](O)[C@H](O)[C@H]6O)CC[C@]5(C)[C@H]4CC[C@]3(C)[C@H]1[C@@H]2C` [TIMOSAPONIN AIII]: the Activity is 4.8% with HCT-15 [1]; 0% in the test on HCT-15 [2]; 4.2% with HCT-15 [4]; “tde” with HCT-15 [5]; 22.5% with HCT-15 [10]. In addition, the outcome in the test with HCT-15 [3], with HCT-15 [6], with HCT-15 [7], in the test on HCT-15 [8] and in the test with HCT-15 [9] was Active. The molecule further had a half-inhibitory concentration (IC50) in the test on Hs68 above 50 µM.
